HKDC1 inh: blocks human hexokinase HKDC1 activity | recombinant HKDC1, G6PDH/diaphorase resazurin coupled fluorescence | hit rate 0.16% among 340,000 | inhibition, % at 20 µM | Q2TB90;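 active = inhibition above about 35% when tested at 20 µM, limit read from the data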;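 note: plate controls were DMSO wells with enzyme for no effect and DMSO wells lacking enzyme for full effect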
Target sequence (Q2TB90 whole entry, looked up): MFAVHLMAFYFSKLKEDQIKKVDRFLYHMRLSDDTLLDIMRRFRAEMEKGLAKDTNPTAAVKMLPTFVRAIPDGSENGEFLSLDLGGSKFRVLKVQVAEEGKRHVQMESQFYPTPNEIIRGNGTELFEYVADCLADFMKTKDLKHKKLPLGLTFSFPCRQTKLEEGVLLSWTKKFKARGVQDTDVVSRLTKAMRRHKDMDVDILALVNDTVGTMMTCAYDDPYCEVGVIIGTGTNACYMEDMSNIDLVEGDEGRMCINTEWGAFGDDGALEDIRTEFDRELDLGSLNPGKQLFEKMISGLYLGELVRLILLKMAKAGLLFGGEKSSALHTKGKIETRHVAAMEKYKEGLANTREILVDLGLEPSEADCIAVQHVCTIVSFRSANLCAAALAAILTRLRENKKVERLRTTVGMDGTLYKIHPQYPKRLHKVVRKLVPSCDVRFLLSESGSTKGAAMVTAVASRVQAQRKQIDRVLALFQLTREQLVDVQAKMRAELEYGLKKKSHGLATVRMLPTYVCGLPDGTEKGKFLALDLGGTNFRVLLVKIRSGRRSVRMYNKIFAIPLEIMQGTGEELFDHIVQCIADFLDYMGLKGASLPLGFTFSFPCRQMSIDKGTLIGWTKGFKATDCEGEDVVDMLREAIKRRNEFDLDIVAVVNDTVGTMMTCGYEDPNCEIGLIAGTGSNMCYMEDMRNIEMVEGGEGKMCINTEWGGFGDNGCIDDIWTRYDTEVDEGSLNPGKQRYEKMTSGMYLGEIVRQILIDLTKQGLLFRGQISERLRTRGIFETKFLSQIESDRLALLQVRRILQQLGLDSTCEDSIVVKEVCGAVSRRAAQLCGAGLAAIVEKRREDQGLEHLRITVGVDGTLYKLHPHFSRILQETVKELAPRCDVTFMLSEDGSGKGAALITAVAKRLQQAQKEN
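Incubation: 90 min at room temperature in dark / Material: recombinant HKDC1 (HK5) hexokinase enzyme, produced in-house / Quantity: enzyme 5 µg/mL final / Compound: one dose of 20 µM, 1% DMSO / Reagent: glucose and ATP substrates / Buffer or medium: Tris pH 8.0 buffer with MgCl2, Tween-20, BSA, BME / Technique: resorufin fluorescence at 613 nm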
Exocytosis inh: blocks lytic granule exocytosis | TALL-104 LAMP-1 surface exposure, flow cytometry; cells stimulated with thapsigargin and PMA | inhibition, % at 10 µM | hit rate 0.66% among 360,000 | AID 651702;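 active = inhibition above about 55%, limit read from the data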
PfGluPho inh: PfG6PD (Plasmodium falciparum) enzyme inhibition | PfGluPho enzyme, NADPH resazurin-diaphorase fluorescence | inhibition, % at 20 µM | hit rate 0.78% among 350,000;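 active = inhibition reaching at least a set limit at 20 µM in the primary screen, cut at about 59% in these data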;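 note: 0% = DMSO wells with substrate and 100% = DMSO wells lacking glucose-6-phosphate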
ABHD5-PLIN5 inh: inhibitors of human ABHD5-perilipin-5 interaction; Split G. princeps luciferase complementation, luminescence, 4 h; Q00G26+Q8WTS1; hit rate 0.78% among 360,000; inhibition, % at 4 µM;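 active = inhibition above the mean inhibition across every tested compound plus 3 SD, cut at about 22% in these data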;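 note: 0% = DMSO only wells and the 100% control is not disclosed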
PfG6PD confirm: PfG6PD inhibition, single-dose confirmed; shares compounds with PfGluPho inh; recombinant PfGluPho, NADPH-diaphorase-resazurin fluorescence; inhibition, % at 20 µM; hit rate 34% among 2,400;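 active = inhibition of at least 50% at 20 µM in any single replicate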;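 note: 0% = DMSO with substrate and 100% = DMSO lacking glucose-6-phosphate substrate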
Diaphorase 10uM: diaphorase inhibition or oxidation at 10 uM NADPH | AID 504862 | shares compounds with PfGluPho inh | hit rate 39% among 820 | diaphorase-coupled resazurin reduction, fluorescence, NADPH 10 uM | inhibition, % at 20 µM;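 active = average inhibition reaching 50% or more with the compound at 20 µM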;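 note: resorufin red fluorescence formed as diaphorase reduces resazurin using NADPH; 0% = DMSO with enzyme and 100% = DMSO without enzyme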
Diaph ctr 30uM: inhibits diaphorase or oxidizes, flagging false PfG6PD hits. shares compounds with PfGluPho inh. Diaphorase/resazurin coupled assay, resorufin fluorescence, 30 uM NADPH. inhibition, % at 20 µM. hit rate 29% among 820. AID 504863;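 active = inhibition averaging 50% or more, tested at 20 µM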;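 note: 0% = DMSO with enzyme and 100% = DMSO wells lacking diaphorase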
ABHD5-PLIN5 conf: ABHD5-PLIN5 interaction inhibition, confirmed; hit rate 67% among 2,200; shares compounds with ABHD5-PLIN5 inh; biochemical ABHD5-PLIN5 interaction, luminescence; inhibition, % at 4 µM; in the data active = inhibition above about 23%;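 note: 0% = DMSO vehicle wells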
HNF4 counter: active in HNF4 split-luciferase counter-screen for ABHD5-PLIN5 inhibitors; HNF4 dimerization, luminescence, biochemical; AID 651674; shares compounds with ABHD5-PLIN5 inh; inhibition, % at 4 µM; hit rate 77% among 2,200;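 active = mean inhibition across replicate wells exceeding the computed hit threshold, cut at about 13% in these data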;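 note: light from luciferase halves that rejoin when HNF4 fusion proteins dimerize; 0% = DMSO only wells and the 100% control is not given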
Active calls of the source: *; x = no result shown. A selection: hits, their analogues and other compounds. The true share with any hit is near 2.2%.

SMILES	HKDC1 inh	Exocytosis inh	PfGluPho inh	ABHD5-PLIN5 inh	PfG6PD confirm	ABHD5-PLIN5 conf	HNF4 counter	others
C=CCNc1oc(-c2cccc(F)c2)nc1C#N	-1	-5	-20	10	x	x	x
CN(C)c1ccc(/C=C2\CCCCC2=O)cc1	4	-2	20	-3	x	x	x
CC(C)c1nnc(NC(=O)c2sc3ccccc3c2Cl)s1	-4	-1	64*	-4	63*	x	x	Diaphorase 10uM=39;Diaph ctr 30uM=36
Cc1ccc(/C=C/C(=O)NCc2ccc(S(N)(=O)=O)cc2)o1	-4	-1	68*	47*	58*	46*	57*	Diaphorase 10uM=-19;Diaph ctr 30uM=-3
CN(C)CCCNc1nc2cc(-c3ccc4c(ccn4C)c3)sc2c(=O)n1C	x	1	x	11	x	x	x
O=C1CCC(C(=O)OCC(=O)Nc2ccc(SC(F)F)cc2)=NN1	x	19	12	4	x	x	x
O=C(CSc1nc2scc(-c3ccco3)c2c(=O)n1-c1ccccc1)N1CCOCC1	7	5	1	7	x	x	x
CCC(=O)NC1=C(Cl)C(=O)C(NC(=O)CC)=C(Cl)C1=O	23	0	114*	45*	114*	101*	103*	Diaphorase 10uM=98*;Diaph ctr 30uM=97*
COc1ccc(OC)c2c1C(=O)C(Cl)=C(Cl)C2=O	24	93*	125*	93*	112*	104*	111*	Diaphorase 10uM=81*;Diaph ctr 30uM=42
CN(C)CCCN(C(=O)c1ccc(S(=O)(=O)N2CCc3ccccc32)cc1)c1nc2ccc(F)cc2s1	0	43	10	12	x	x	x
Cc1cc(C)c2c(=O)n(CC(=O)NC3CCCC3)sc2n1	1	44	90*	27*	73*	33*	107*	Diaphorase 10uM=-32;Diaph ctr 30uM=-16
Nc1ccccc1SC(CC(=O)c1ccccc1)c1cccc([N+](=O)[O-])c1 (stereo not given)	x	14	70*	76*	22	39*	100*
CC(C)(C)NC(=O)C(c1ccncc1)n1c(=O)c(-c2ccccc2)nc2ccccc21 (stereo not given)	x	-5	x	10	x	x	x
Cc1ccc(C(=O)N(CC(=O)Nc2ccc(Cl)c(Cl)c2)Cc2ccco2)cc1	7	-1	-7	-3	x	x	x
CCSc1nnc(NC(=O)c2ccccc2)s1	-5	-1	62*	-2	21	x	x
Oc1c(Br)cc(Br)cc1C=Nc1cccc2ncccc12	31	67*	48	-25	36	x	x
O=C(C[C@H]1C/C=C\C[C@H](NC(=O)OCC2c3ccccc3-c3ccccc32)C(=O)OC[C@@H]2CCCN2C1=O)NCCO	2	-1	3	3	x	x	x
COc1ccc(NC(=O)CCc2nnc3ccc(NCc4ccco4)nn23)cc1	0	-2	10	1	x	x	x
CC1(C)[C@@H](O)CC[C@]2(C)C3C(O)C=C4[C@H]5C[C@@](C)(CO)CC[C@]5(C)CC[C@]4(C)[C@]3(C)CC[C@@H]12 (stereo not given in full)	1	-11	-7	2	x	x	x
Cc1cc(O)c(C(C)C)cc1NC(=O)Nc1ccc([N+](=O)[O-])cc1	8	2	23	3	x	x	x
Cc1ccc(/C=C/C(=O)N2CCN(S(=O)(=O)c3ccc(C)c(C)c3)CC2)o1	8	38	62*	44*	50*	43*	62*	Diaphorase 10uM=-19;Diaph ctr 30uM=-23
O=C(O)COc1ccc(/C=C/c2nc(-c3ccccc3O)n[nH]2)cc1	5	8	-6	-4	x	x	x
COc1cc2c(cc1OC)C(=O)C(Br)CC2 (stereo not given)	x	100*	112*	82*	106*	5	16*	Diaphorase 10uM=101*;Diaph ctr 30uM=98*
CCC(=O)N1CCCC1(C)C(=O)Nc1ccc(C)c(C)c1 (stereo not given)	x	-4	x	11	x	x	x
Cc1ccc(N(O)C(C)(C)C)cc1	2	-9	72*	-2	8	x	x
